Assay outcomes: PubChem BioAssay, several laboratories
The list is not random: actives were taken first. Their share in the collection is about 2.7%.
HNF4A DNA FP – change in binding of human HNF4A to DNA, primary screen, biochemical, fluorescence polarization, FITC-DNA; Hepatocyte nuclear factor 4-alpha (Homo sapiens), P41235; 1 h; activity change, % at 10 µM; 360,000 compounds, 0.3% hits; AID 1224865, 2016; in the data active means activity change above about 30%, passing the limit was not always enough
NadD block – inhibitors of S. aureus NadD, primary screen, biochemical, colorimetric, uHTS. inhibition, % at 20 µM. 360,000 compounds, 0.78% hits. Nicotinate-nucleotide adenylyltransferase NadD (Staphylococcus aureus N315). purified NadD enzyme, colorimetric absorbance read-out; in the data active means inhibition above about 26%
PP1 counter – PP1-alpha phosphatase inhibitors, primary screen, counter-screen for PP5 inhibitor project, biochemical, fluorescence, OMFP substrate, single point | inhibition, % at 6.7 µM | purified PP1alpha | 320,000 compounds, 0.9% hits;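 active means inhibition above the mean inhibition of all tested compounds plus 3 SD, computed separately for each screening campaign, cut at about 15% in these data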
CSN deneddyl inh – inhibitors of CSN-mediated cullin deneddylation, primary screen, biochemical, fluorescence polarization, uHTS; 360,000 compounds, 0.38% hits; Purified CSN, SCF-Nedd8-OG deneddylation; inhibition, % at 12.5 µM; COP9 signalosome complex subunit 5 (Homo sapiens), Q92905; AID 651999, 2013;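 active means pattern-corrected inhibition above about 35%, with an unprinted fluorescence ratio check between 0.5 and 1.5, limit read from the data, passing the limit was not always enough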;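 further: 0% = enzyme with substrate and 100% = substrate without enzyme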
Target sequence (Q92905 whole entry, looked up, one chain of several): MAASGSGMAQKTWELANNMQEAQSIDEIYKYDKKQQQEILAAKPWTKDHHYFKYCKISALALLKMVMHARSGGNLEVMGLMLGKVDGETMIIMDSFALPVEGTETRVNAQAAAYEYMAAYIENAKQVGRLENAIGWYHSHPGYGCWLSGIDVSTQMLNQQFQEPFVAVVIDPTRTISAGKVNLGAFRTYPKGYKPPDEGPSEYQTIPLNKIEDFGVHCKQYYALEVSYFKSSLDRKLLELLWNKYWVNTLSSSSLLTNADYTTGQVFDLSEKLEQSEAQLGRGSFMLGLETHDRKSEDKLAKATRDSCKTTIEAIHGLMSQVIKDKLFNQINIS
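Assay system: purified human Csn5 enzyme expressed in HEK293T cells; Input: 0.24 nM Csn5 enzyme, final concentration; Reagent: 10 nM SCFSkp2-Nedd8OG; Compound dosing: 12.5 µM single point; Times: reaction 90 min, room temperature; Technique: fluorescence polarization readout.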
Rpn11 inh – Rpn11 (PSMD14) deubiquitinase inhibitors, primary screen, biochemical, fluorescence polarization, uHTS; human 26S proteasome, Ub4-pepOG fluorescence polarization; 20S core pre-blocked with epoxomicin; inhibition, % at 20 µM; AID 588493, 2011; 360,000 compounds, 0.59% hits;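 active means inhibition at 20 µM, scaled to each plate's controls, above about 33%, limit read from the data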
TPT1 inh – Candida albicans TPT1 enzyme inhibitors, primary screen, biochemical, fluorescence polarization | tRNA 2'-phosphotransferase TPT1 (Candida albicans SC5314) | recombinant caTPT1, FP RNA substrate dephosphorylation | inhibition, % at 5 µM | 300,000 compounds, 0.81% hits;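 active means inhibition above the mean of all tested compounds plus 3 SD, set per screening campaign, cut at about 24% in these data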;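 further: plate controls were DMSO alone for no effect and ferristatin control at 100 nM for full effect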
NadD conf – inhibitors of S. aureus NadD, confirmation, biochemical, colorimetric, single concentration | shares compounds with NadD block | purified S. aureus NadD, colorimetric enzyme assay | inhibition, % at 20 µM | 2,000 compounds, 13% hits | AID 624309, 2012; in the data active means inhibition mostly above about 42%, no sharp cut-off; inactive means mostly below about 42%
Numbers without * were called inactive.

For CCCOc1cccc(-c2cc(C(=O)N/N=C/c3ccccn3)c3ccccc3n2)c1 the results were HNF4A DNA FP 7, NadD block 20, CSN deneddyl inh 2 and Rpn11 inh -5.
For COC(=O)c1ccc(CNC(=O)CN2C(=O)NC(Cc3ccccc3)(c3ccccc3)C2=O)cc1 (centres undefined) the results were HNF4A DNA FP 8, NadD block -7, CSN deneddyl inh 2 and Rpn11 inh -3.
For COC(=O)C1CCN(S(=O)(=O)CCNC(=O)c2ccccc2)CC1 the results were HNF4A DNA FP 4, NadD block -3, CSN deneddyl inh 3 and Rpn11 inh -2.
`COc1cccc(-c2n[nH]nc2C2=CC(=O)C[C@H](c3ccc(F)cc3)C2)c1` gave HNF4A DNA FP -5, NadD block 2, CSN deneddyl inh 3 and Rpn11 inh 6.
For COC/C=C/C1=CC2=CC(=O)C(C)(OC(=O)c3cnc4ccccc4n3)C(=O)C2=CN1c1ccc(OC)cc1 (centres undefined) the results were HNF4A DNA FP 2, NadD block 33*, PP1 counter 18*, CSN deneddyl inh 1, Rpn11 inh -3, TPT1 inh -2 and NadD conf 29.
Screening O=C(Nc1ccc(S(=O)(=O)Nc2nccs2)cc1)/C(=C/c1ccccc1Cl)NC(=O)c1ccccc1 returned HNF4A DNA FP -3, NadD block 39*, PP1 counter 2, CSN deneddyl inh 7, Rpn11 inh -4, TPT1 inh -1 and NadD conf 56*.
Screening Cc1ccc(-c2cc(C(=O)Nc3ccc(S(=O)(=O)Nc4ncccn4)cc3)c3ccccc3n2)cc1 returned HNF4A DNA FP 0, NadD block 33*, PP1 counter 5, CSN deneddyl inh 4, Rpn11 inh -1, TPT1 inh -1 and NadD conf 38.
`NC(CSC(c1ccccc1)(c1ccccc1)c1ccc2c(c1)OCO2)C(=O)O` (centres undefined) gave HNF4A DNA FP -7, NadD block 31*, CSN deneddyl inh 2, Rpn11 inh 14 and NadD conf 33.
For COc1ccc(S(=O)(=O)Nc2cccc(-c3ccc(N4CCCCCC4)nn3)c2)c(OC)c1 the results were HNF4A DNA FP 0, NadD block 28*, PP1 counter 8, CSN deneddyl inh 0, Rpn11 inh 19, TPT1 inh -3 and NadD conf 36.
Nc1ccc2cccc(O)c2c1 was read as HNF4A DNA FP -29, NadD block 41*, CSN deneddyl inh 6, Rpn11 inh -18 and NadD conf 29.
Cc1cccc(N2CCN(c3ccc4cc(S(=O)(=O)N5CCCCC5)ccc4n3)CC2C)c1 (centres undefined) was read as HNF4A DNA FP -4, NadD block 28, PP1 counter 9, CSN deneddyl inh 2, Rpn11 inh 5 and TPT1 inh -1.
For Oc1csc(Cc2nc(-c3ccc4ccccc4c3)cs2)n1 the results were HNF4A DNA FP 1, NadD block 56*, PP1 counter 10, CSN deneddyl inh -1, Rpn11 inh 12, TPT1 inh 7 and NadD conf 38.
`COc1ccc(Cc2c(-c3ccc(F)cc3)nc3c(C)cc(Br)cn23)c(C)c1` gave HNF4A DNA FP 19, NadD block 14, CSN deneddyl inh 9 and Rpn11 inh 34.
